Series [1] in a line: Antioxidant activity against oxide-induced pBR322 DNA damage at 300 uM by agarose gel electrophoresis. It is filed as functional. In a few lines: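 Supercoiled pBR322 plasmid DNA (500 ng) in phosphate buffer pH 7.4, exposed for 20 min to superoxide generated by xanthine/xanthine oxidase, with or without test agent at 300 µM. SOD and quercetin were positive controls. Strand breaks were resolved by gel electrophoresis.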

Series [2] is described as follows: Cell cycle arrest in human NTUB1 cells assessed as accumulation in subG1 phase at 60 uM after 24 hrs using propidium iodide by FACS analysis. Format: functional, cell-based. In a few lines: (§1)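 NTUB1 bladder carcinoma cells (3 × 10⁵ or 8 × 10⁵ per 10 cm dish) were exposed to 40 or 60 µM for 24 h. Cells were trypsinized, fixed in ice-cold methanol at −20 °C overnight, and stained with 50 µg/mL propidium iodide for 30 min at room temperature. DNA content was measured by flow cytometry, with the sub-G1 fraction taken as apoptosis. Three independent experiments.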
On the technique in general: Flow cytometry measures light scatter and fluorescence of single cells or particles in a stream.

Series [3] deals with Xanthine dehydrogenase/oxidase (Homo sapiens, UniProt P47989). The series can be described thus: Inhibition of xanthine oxidase activity assessed as uric acid formation pretreated for 15 mins before substrate addition measured after 5 mins. To be noted: for inhibition (INH): 5 min.
Series [4] can be described thus: Induction of apoptosis in human NTUB1 cells assessed as increase in ROS level at 20 to 40 uM after 24 hrs by flow cytometry relative to control. Format: functional. Put shortly:
(§2)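 NTUB1 cells in 6-well plates were treated for 24 h at 20 or 40 µM. Controls were 1 mM NAC and 10 µM cisplatin. 10 µM DCFH-DA was added 30 min before harvest; cells were then trypsinized and washed in PBS. DCF green fluorescence was read by flow cytometry through a 525 nm band-pass filter and expressed relative to control. Mean ± S.D., n = 3.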

Series [5] in a line: Cytotoxicity against human NTUB1 cells after 72 hrs by MTT assay. Format: functional, cell-based. To be noted: NTUB1, 72 h. Put shortly:
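NTUB1 cells in RPMI 1640 with 10% FBS were seeded at 1 × 10³ cells/well and left overnight at 37 °C. They were then exposed to graded concentrations for 72 h. MTT was added; plates were spun, the medium removed and DMSO added, and absorbance read at 540 nm. Viability is the ratio to untreated control, and IC50 was taken from the curve. Mean ± S.D., n = 3.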

The nature of series [6]: Antioxidant activity assessed as ABTS radical scavenging activity. Format: functional. Put shortly: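 ABTS (7 mM in deionized water) was mixed with 2.45 mM potassium persulfate to form the radical cation. 180 µL of this solution was combined with 40 µL of sample, and absorbance was read at 630 nm. Vitamin E served as positive control. Mean ± s.e.m., n = 3.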
Series [7] relates to NTUB1. The series can be described thus: Induction of apoptosis in human NTUB1 cells assessed as increase in ROS level at 40 uM after 24 hrs by flow cytometry. It is filed as functional, cell-based. In a few lines: as §2
The nature of series [8]: Cytotoxicity against human SV-HUC1 cells at 0.3 to 50 uM after 72 hrs by MTT assay. It is filed as cell-based. To be noted: sv-huc1, 72 h. Put shortly:
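SV-HUC1 cells (SV40-immortalized human uroepithelium), grown in F12 with 10% FBS, were seeded at 1 × 10³ cells/well and left overnight. Graded concentrations were applied for 72 h at 37 °C. Read-out was MTT formazan dissolved in DMSO, absorbance at 540 nm. Viability is expressed relative to untreated control. Mean ± S.D., n = 3.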
In general terms: Tetrazolium assays rely on reduction of a dye to a coloured formazan, in cell work by metabolically active cells.

Series [9] has as its system NTUB1. In words: Induction of apoptosis in human NTUB1 cells assessed as increase in ROS level at 20 uM after 24 hrs by flow cytometry. Format: functional, cell-based. In a few lines: as §2
A short description of series [10]: Cell cycle arrest in human NTUB1 cells assessed as accumulation in subG1 phase at 40 uM after 24 hrs using propidium iodide by FACS analysis. Format: functional, cell-based. Put shortly:
as §1

Active and inactive are the calls of the source. The rule behind the calls is not given here.

Sequence of Xanthine dehydrogenase/oxidase (P47989 whole entry): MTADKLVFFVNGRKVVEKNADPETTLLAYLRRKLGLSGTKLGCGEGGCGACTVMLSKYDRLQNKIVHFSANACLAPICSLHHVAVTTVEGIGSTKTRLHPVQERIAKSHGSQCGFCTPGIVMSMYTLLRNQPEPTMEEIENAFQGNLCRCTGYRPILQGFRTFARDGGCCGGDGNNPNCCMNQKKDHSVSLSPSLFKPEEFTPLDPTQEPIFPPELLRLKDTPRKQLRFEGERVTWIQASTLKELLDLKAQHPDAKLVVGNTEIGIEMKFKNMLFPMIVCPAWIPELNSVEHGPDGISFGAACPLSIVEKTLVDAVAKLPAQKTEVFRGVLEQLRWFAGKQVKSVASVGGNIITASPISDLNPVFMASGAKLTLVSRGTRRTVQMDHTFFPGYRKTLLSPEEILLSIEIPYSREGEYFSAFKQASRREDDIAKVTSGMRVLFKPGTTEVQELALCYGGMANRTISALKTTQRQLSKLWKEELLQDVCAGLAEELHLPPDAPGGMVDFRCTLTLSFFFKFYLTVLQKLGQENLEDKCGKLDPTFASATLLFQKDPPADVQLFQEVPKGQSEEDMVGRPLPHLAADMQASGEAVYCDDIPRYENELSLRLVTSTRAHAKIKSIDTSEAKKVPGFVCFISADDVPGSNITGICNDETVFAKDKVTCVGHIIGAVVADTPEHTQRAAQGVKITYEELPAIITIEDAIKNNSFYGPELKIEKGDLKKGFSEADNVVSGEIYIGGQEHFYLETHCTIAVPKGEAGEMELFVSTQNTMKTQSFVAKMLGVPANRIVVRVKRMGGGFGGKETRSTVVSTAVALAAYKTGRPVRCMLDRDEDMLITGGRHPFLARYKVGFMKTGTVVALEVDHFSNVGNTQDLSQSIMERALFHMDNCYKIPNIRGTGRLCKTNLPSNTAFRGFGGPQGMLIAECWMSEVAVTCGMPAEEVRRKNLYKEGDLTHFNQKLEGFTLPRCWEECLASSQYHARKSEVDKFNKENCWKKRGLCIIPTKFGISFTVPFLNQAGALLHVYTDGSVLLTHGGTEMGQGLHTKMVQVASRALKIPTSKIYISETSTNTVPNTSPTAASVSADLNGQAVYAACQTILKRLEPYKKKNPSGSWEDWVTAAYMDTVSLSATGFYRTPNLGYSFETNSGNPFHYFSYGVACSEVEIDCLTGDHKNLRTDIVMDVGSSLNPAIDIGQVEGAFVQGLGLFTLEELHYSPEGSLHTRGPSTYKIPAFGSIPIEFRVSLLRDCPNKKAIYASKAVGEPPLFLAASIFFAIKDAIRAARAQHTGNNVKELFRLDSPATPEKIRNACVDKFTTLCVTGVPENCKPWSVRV

One may read the IC50 as the concentration that gives 50% inhibition. In the case of `O=c1c2ccc(O)cc2oc2cc(OCCCN3CCCCC3)ccc12`, the result in series [1], in [2] and in [7] was Active. Moreover, the IC50 in [3] is 82.3 µM; in series [5], 35.1 µM; in series [6] (read-out: IC50), 69.3 µM. Besides, in series [3], the “inhibition (INH)” value is “Dose-dependent effect”. Besides, the figures for the Activity in series [4] and in series [8] were 250% and “Non-toxic”, respectively.

As to `O=c1c2ccc(O)cc2oc2cc(OCCCN3CCCC3)ccc12`, in series [1], the result was Active. In series [3], the 50% inhibitory concentration (IC50) was 68.8 µM and the “inhibition (INH)” value is listed as “Dose-dependent effect”. Further, the IC50 in series [6] (read-out: IC50) was 88.8 µM.

As to `CCN(CC)CCCOc1ccc2c(=O)c3ccc(O)cc3oc2c1`, in [3], the IC50 was 53.5 µM and the “inhibition (INH)” value is “Dose-dependent effect”. The IC50 in series [6] (read-out: IC50) worked out at 80.5 µM.

Regarding `O=c1c2ccccc2oc2cc(OCCCN3CCCC3)ccc12`, the result in series [1] was Active. In addition, in [3], the concentration for half-maximal inhibition (IC50) amounted to 65.5 µM and the “inhibition (INH)” value is on record as “Dose-dependent effect”. Besides, the IC50 result in series [6] is “Not Active”.

With `CN1CCN(CCCOc2ccc3c(=O)c4ccccc4oc3c2)CC1`, the outcome in series [1] was Active. For the same compound, in [3], the concentration for half-maximal inhibition (IC50) amounted to 47.3 µM and the “inhibition (INH)” value is given as “Dose-dependent effect”. In addition, the concentration for half-maximal inhibition (IC50) in [6] (read-out: IC50) came out at 152 µM.

On to `O=c1c2ccccc2oc2cc(OCCCN3CCCCC3)ccc12`, for which the result in series [1], in series [9] and in [10] was Active. Moreover, the IC50 is 37.8 µM in [3], 31.2 µM in series [5] and 90 µM in series [6] (read-out: IC50). Further, the “inhibition (INH)” value in series [3] is reported as “Dose-dependent effect”. Also, in series [4], the Activity was 250%.

Turning to `CCN(CC)CCCOc1ccc2c(=O)c3ccccc3oc2c1`, the outcome in series [1] was Active. In addition, in [3], the IC50 turned out to be 56.5 µM and the “inhibition (INH)” value is listed as “Dose-dependent effect”. In series [6] (read-out: IC50), the IC50 was 84.9 µM.

As for `O=c1c2ccccc2oc2cc(OCCCN3CCNCC3)ccc12`, the result in [1] was Active. In series [3], the IC50 came to 109 µM and the “inhibition (INH)” value is “Dose-dependent effect”. Also, the IC50 in [6] (read-out: IC50) stood at 75.1 µM.

For VITAMIN E, in [6] (read-out: IC50), the IC50 worked out at 77.2 µM.

For the compound `Oc1ncnc2[nH]ncc12` [ALLOPURINOL], the “inhibition (INH)” value in series [3] is on record as “Dose-dependent effect”.

For the compound `O=c1c2ccc(O)cc2oc2cc(OCCCNC3CC3)ccc12`, the outcome in series [1] was Active. Further, in series [3], the half-inhibitory concentration (IC50) was 63 µM and the “inhibition (INH)” value is on record as “Dose-dependent effect”. The IC50 in series [6] (read-out: IC50) was found to be 108 µM.

For `CN1CCN(CCCOc2ccc3c(=O)c4ccc(O)cc4oc3c2)CC1`, in [3], the IC50 worked out at 44.3 µM and the “inhibition (INH)” value is “Dose-dependent effect”. The IC50 in [6] (read-out: IC50) was 76.5 µM.

`O=c1c2ccc(O)cc2oc2cc(OCCCN3CCNCC3)ccc12`: in series [3], the 50% inhibitory concentration (IC50) turned out to be 91.9 µM and the “inhibition (INH)” value is reported as “Dose-dependent effect”. Moreover, the IC50 in series [6] (read-out: IC50) amounted to 65 µM.

As for `O=c1c2ccc(O)cc2oc2cc(OCCCNC3CCCCC3)ccc12`, the result in [1] was Active. The 50% inhibitory concentration (IC50) worked out at 72.9 µM in [3] and 106 µM in series [6] (read-out: IC50). For the same compound, in [3], the “inhibition (INH)” value is “Dose-dependent effect”.

Source of the values: ChEMBL document CHEMBL1759938, “Antioxidant xanthone derivatives induce cell cycle arrest and apoptosis and enhance cell death induced by cisplatin in NTUB1 cells associated with ROS” (Eur J Med Chem, 2011).
